Experiment [1] deals with von Hippel-Lindau disease tumor suppressor/Tyrosine-protein kinase BTK (Homo sapiens) (UniProt Q06187+P40337). Briefly: PROTAC activity at BTK/VHL protein protein interaction in human Ramos cell assessed as degradation of BTK incubated less than 3000 nM for 17 hrs measured by Western blot analysis. Background: In western blotting, separated proteins are transferred to a membrane and probed.

The next experiment relates to MINO. Briefly: Induction of apoptosis in human MINO cells at 0.15 to 3000 nM for 48 hrs by Annexin-V/propidium iodide staining based flow cytometric analysis. Type of experiment: functional, cell-based. The following applies: dose 0.15-3000 nM. The essentials: (§1)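 Cells plated at 2 × 10^6 per well and treated 48 h at 3,000–0.15 nM (3-fold dilutions) or 1% DMSO. Harvested, washed in cold PBS, stained with Annexin V Alexa Fluor 488/propidium iodide, analysed by flow cytometry for % live, apoptotic and necrotic cells. Mean of two independent experiments.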
For orientation: In flow cytometry, cells or beads pass a laser one at a time.

Another experiment concerns TMD8. Briefly: Induction of apoptosis in human TMD8 cells measured after 48 hrs by Annexin-V/propidium iodide staining based flow cytometric analysis. Type of experiment: functional, cell-based. The following applies: dose 0.15-3000 nM. The essentials: as §1
The nature of experiment [2]: Cytotoxicity against human MINO cells incubated for 48 hrs by celltitre glo 2.0 assay. Format: functional, cell-based.

Calls of active or inactive are those of the source. The rule behind the calls is not given here.

Chain of von Hippel-Lindau disease tumor suppressor/Tyrosine-protein kinase BTK (Homo sapiens) (P40337 whole entry partner): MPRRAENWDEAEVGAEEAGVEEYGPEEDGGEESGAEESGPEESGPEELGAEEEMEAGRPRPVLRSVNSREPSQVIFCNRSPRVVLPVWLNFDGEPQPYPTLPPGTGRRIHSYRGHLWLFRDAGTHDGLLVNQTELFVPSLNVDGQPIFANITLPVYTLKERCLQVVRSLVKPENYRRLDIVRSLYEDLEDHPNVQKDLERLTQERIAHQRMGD
Chain of von Hippel-Lindau disease tumor suppressor/Tyrosine-protein kinase BTK (Homo sapiens) (Q06187 2-659 limits assumed): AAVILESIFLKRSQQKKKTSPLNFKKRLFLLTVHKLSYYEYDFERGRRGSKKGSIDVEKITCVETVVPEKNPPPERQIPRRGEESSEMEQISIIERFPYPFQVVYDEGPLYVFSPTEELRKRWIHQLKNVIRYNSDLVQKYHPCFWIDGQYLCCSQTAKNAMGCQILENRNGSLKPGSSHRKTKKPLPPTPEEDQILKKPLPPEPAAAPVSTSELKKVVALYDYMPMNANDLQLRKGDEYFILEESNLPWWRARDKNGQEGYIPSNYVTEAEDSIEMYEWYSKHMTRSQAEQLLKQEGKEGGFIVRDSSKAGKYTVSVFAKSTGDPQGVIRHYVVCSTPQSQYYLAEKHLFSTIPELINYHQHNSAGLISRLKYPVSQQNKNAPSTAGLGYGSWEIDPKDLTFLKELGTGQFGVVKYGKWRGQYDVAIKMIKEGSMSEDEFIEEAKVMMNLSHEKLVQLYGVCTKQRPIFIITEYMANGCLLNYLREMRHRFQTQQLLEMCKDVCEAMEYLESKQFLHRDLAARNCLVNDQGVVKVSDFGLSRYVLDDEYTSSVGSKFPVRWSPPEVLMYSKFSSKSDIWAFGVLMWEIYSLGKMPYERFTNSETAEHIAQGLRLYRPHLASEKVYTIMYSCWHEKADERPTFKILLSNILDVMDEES

For `Cc1ncsc1-c1ccc(CNC(=O)[C@@H]2C[C@@H](O)CN2C(=O)[C@@H](NC(=O)COCCOCCCCCCC(=O)N2CCN(c3ccc(Nc4cc(-c5ccnc(N6CCn7c(cc8c7CC(C)(C)C8)C6=O)c5CO)cn(C)c4=O)nc3)[C@@H](C)C2)C(C)(C)C)cc1`, in experiment [1], the result was inactive.

Broadly, the IC50 is the concentration at which inhibition is half-maximal. A lower IC50 goes with greater potency. Turning to `C[C@H]1CN(C2COC2)CCN1c1ccc(Nc2cc(-c3ccnc(N4CCn5c(cc6c5CC(C)(C)C6)C4=O)c3CO)cn(C)c2=O)nc1` [FENEBRUTINIB], the outcome in the experiment on MINO was inactive. Also, the Activity entry in the experiment on TMD8 is “Dose-Dependent Effect”. In experiment [2], this molecule showed an IC50 of 7.8 nM.

(Values after ChEMBL document CHEMBL5338787, “Discovery of Novel Bruton's Tyrosine Kinase PROTACs with Enhanced Selectivity and Cellular Efficacy” (J Med Chem, 2023).)
